Legend:
[1] = test system: RA patients; test: Study 1, treatment‐emergent adverse events; assay type: in vivo, human
Summary of the method: (§1)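 Both double-blind, placebo-controlled trials in RA patients on stable MTX. Oral capsules daily for 4 weeks, with 7–10-day follow-up: 200 mg once daily or 100 mg twice daily (study 1); 30, 75, 150 or 300 mg once daily (study 2). At every visit: AEs, vital signs, hematology, serum biochemistry, coagulation and urinalysis. EKG at baseline and follow-up, plus week 4 in study 1. Safety population, descriptive treatment-emergent AE summaries.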

[2] = test system: RA patients; test: Studies 1 and 2, laboratory safety, hematology, vital signs, EKG; assay type: in vivo, human
Summary of the method: as §1

[3] = test system: VCAM‐1, ICAM‐1, MMP‐3, haptoglobin, IL‐18, YKL‐40; test: Study 2, PD marker proteins in plasma; assay type: in vivo, human; settings: 75, 150, or 300 mg, after 4 weeks
Summary of the method: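 Plasma taken at baseline and week 4 from all study 2 participants. Dosed once daily for 4 weeks. YKL-40 measured by ELISA; VCAM-1, ICAM-1, MMP-3, haptoglobin and IL-18 quantified by a second technology at a service laboratory. Each patient normalized to own baseline, expressed as percent change. Mean ± SEM; Kruskal-Wallis test with Dunn's post hoc test.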

[4] = test system: healthy volunteers; settings: cited from earlier work
[5] = test system: JAK‐1 relative to JAK‐2; settings: human whole blood assays; cited from earlier work

O=C(Nc1nc2cccc(-c3ccc(CN4CCS(=O)(=O)CC4)cc3)n2n1)C1CC1 [Filgotinib]
treatment-related TEAE: Gingival bleeding ([1]; 200 mg once daily, study 1): 0 number (%) of patients
treatment-related TEAE: Infections and infestations ([1]; 200 mg once daily, study 1): 0 number (%) of patients
treatment-related TEAE: Laboratory findings ([1]; 200 mg once daily, study 1): 0 number (%) of patients
treatment-related TEAE: Lipase increased ([1]; 200 mg once daily, study 1): 0 number (%) of patients
treatment-related TEAE: Musculoskeletal and connective tissue disorders ([1]; 200 mg once daily, study 1): 0 number (%) of patients
treatment-related TEAE: Nervous system disorders ([1]; 200 mg once daily, study 1): 1 (8.3) number (%) of patients
treatment-related TEAE: Renal and urinary disorders ([1]; 200 mg once daily, study 1): 0 number (%) of patients
overall tolerability ([1]; studies 1 and 2): generally well tolerated
Creatinine, mean change, day 28 ([2]; 30 mg once daily): 1.47 µmol/L
HDL cholesterol, mean change, day 28 ([2]; 30 mg once daily): 0.03 mmol/L
Hemoglobin, mean change, day 28 ([2]; 30 mg once daily): −0.3 gm/liter
LDL cholesterol, mean change, day 28 ([2]; 30 mg once daily): 0.25 mmol/L
Neutrophils, mean change, day 28 ([2]; 30 mg once daily): -6.5e+08 L⁻¹
Platelets, mean change, day 28 ([2]; 30 mg once daily): -1.8e+10 L⁻¹
Creatinine, mean change, day 28 ([2]; 75 mg once daily): 5.18 µmol/L
HDL cholesterol, mean change, day 28 ([2]; 75 mg once daily): 0.11 mmol/L
Hemoglobin, mean change, day 28 ([2]; 75 mg once daily): 2.0 gm/liter
LDL cholesterol, mean change, day 28 ([2]; 75 mg once daily): 0.14 mmol/L
Neutrophils, mean change, day 28 ([2]; 75 mg once daily): -7.4e+08 L⁻¹
Platelets, mean change, day 28 ([2]; 75 mg once daily): -3.5e+10 L⁻¹
Creatinine, mean change, day 28 ([2]; 100 mg twice daily): -6.98 µmol/L
HDL cholesterol, mean change, day 28 ([2]; 100 mg twice daily): 0.20 mmol/L
Hemoglobin, mean change, day 28 ([2]; 100 mg twice daily): 3.0 gm/liter
LDL cholesterol, mean change, day 28 ([2]; 100 mg twice daily): 0.07 mmol/L
Neutrophils, mean change, day 28 ([2]; 100 mg twice daily): -1.45e+09 L⁻¹
Platelets, mean change, day 28 ([2]; 100 mg twice daily): -3.5e+10 L⁻¹
Creatinine, mean change, day 28 ([2]; 150 mg once daily): 4.50 µmol/L
HDL cholesterol, mean change, day 28 ([2]; 150 mg once daily): 0.07 mmol/L
Hemoglobin, mean change, day 28 ([2]; 150 mg once daily): −1.0 gm/liter
LDL cholesterol, mean change, day 28 ([2]; 150 mg once daily): 0.01 mmol/L
Neutrophils, mean change, day 28 ([2]; 150 mg once daily): -1.37e+09 L⁻¹
Platelets, mean change, day 28 ([2]; 150 mg once daily): -3.2e+10 L⁻¹
increase in HDL at week 4 versus baseline ([2]; 200 mg): ~15%
Creatinine, mean change, day 28 ([2]; 200 mg once daily): 5.47 µmol/L
HDL cholesterol, mean change, day 28 ([2]; 200 mg once daily): 0.16 mmol/L
Hemoglobin, mean change, day 28 ([2]; 200 mg once daily): 7.8 gm/liter
LDL cholesterol, mean change, day 28 ([2]; 200 mg once daily): -0.25 mmol/L
Neutrophils, mean change, day 28 ([2]; 200 mg once daily): -1.21e+09 L⁻¹
Platelets, mean change, day 28 ([2]; 200 mg once daily): -3.3e+10 L⁻¹
increase in HDL at week 4 versus baseline ([2]; 300 mg): > 30%
Creatinine, mean change, day 28 ([2]; 300 mg once daily): 6.90 µmol/L
HDL cholesterol, mean change, day 28 ([2]; 300 mg once daily): 0.48 mmol/L
Hemoglobin, mean change, day 28 ([2]; 300 mg once daily): 4.4 gm/liter
LDL cholesterol, mean change, day 28 ([2]; 300 mg once daily): 0.37 mmol/L
Neutrophils, mean change, day 28 ([2]; 300 mg once daily): -1.13e+09 L⁻¹
Platelets, mean change, day 28 ([2]; 300 mg once daily): -5.8e+10 L⁻¹
decrease in neutrophils from baseline ([2]; doses of ≥75 mg): 14–24%
lymphocytes and lymphocyte subpopulations ([2]; during filgotinib treatment): unaffected
liver function tests (transaminases) ([2]; in vivo): lack of changes
neutropenia ([2]; in vivo): no neutropenia
reticulocytes ([2]; in vivo): absence of effects
vital signs values and EKG parameters ([2]; in vivo): No clinically relevant trends or changes
effect on levels of circulating PD markers [3]: dose‐dependent effect
inhibition of JAK pathways in PD assays ([4]; healthy volunteers, daily doses of ≥100 mg): Significant inhibition of JAK‐1 pathways but not JAK‐2
tolerability and safety in healthy volunteers ([4]; up to 10 days, doses up to 450 mg once daily): well tolerated and safe
selectivity for inhibition of JAK‐1 relative to JAK‐2 [5]: ~30 fold

Source: article PMC5656813 (Arthritis & Rheumatology (Hoboken, N.j.), 2017)
